Tested on: HEK-293T
Experiment: Multiplex assay against HEK293T
Assay type: toxicity, cell-based
Conditions: human
Summary of the method: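 Live cells were stained at seeding with Hoechst33342, BioTracker Green Microtubule Cytoskeleton Dye, MitoTracker Red and Annexin V Alexa Fluor 680. Following compound addition, they were imaged on a CQ1 microscope at 37°C and 5% CO2 and gated by CellPathfinder machine learning into Hoechst high-intensity objects or normal cells, with normal cells split into healthy, pyknosed or fragmented nuclei and pyknosed cells into mitotic or apoptotic. Tubulin, mitochondrial-mass and membrane-permeability phenotypes are per cents of healthy-nucleus cells.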

[1] = 12 h, 1 µM, compound concentration 1 uM, replicate 1
[2] = 12 h, 1 µM, compound concentration 1 uM, replicate 2
[3] = 12 h, 10 µM, compound concentration 10 uM, replicate 1
[4] = 12 h, 10 µM, compound concentration 10 uM, replicate 2
[5] = 24 h, 1 µM, compound concentration 1 uM, replicate 1
[6] = 24 h, 1 µM, compound concentration 1 uM, replicate 2
[7] = 24 h, 10 µM, compound concentration 10 uM, replicate 1
[8] = 24 h, 10 µM, compound concentration 10 uM, replicate 2
[9] = 48 h, 1 µM, compound concentration 1 uM, replicate 1
[10] = 48 h, 1 µM, compound concentration 1 uM, replicate 2
[11] = 48 h, 10 µM, compound concentration 10 uM, replicate 1
[12] = 48 h, 10 µM, compound concentration 10 uM, replicate 2

Cl.Cl.OCCOCCN1CCN(C(c2ccccc2)c2ccc(Cl)cc2)CC1 (stereo not drawn) [HYDROXYZINE HYDROCHLORIDE]
Population Apoptotic (%) [1]: 34% | Population Fragmented Nuclei (%) [1]: 7% | Population Healthy Nuclei (%) [1]: 79% | Population Hoechst High Intensity Objects (%) [1]: 6% | Population Membrane Permeable-Phenotype (%) [1]: 0% | Population Mitochondria Different-Phenotype (%) [1]: 48% | Population Mitotic Cells (%) [1]: 66% | Population Normal (%) [1]: 93% | Population Pyknosed Nuclei (%) [1]: 13% | Population Tubulin-Different-Phenotype (%) [1]: 24% | Total Cell Count [1]: 394 | Population Apoptotic (%) [2]: 70% | Population Fragmented Nuclei (%) [2]: 5% | Population Healthy Nuclei (%) [2]: 84% | Population Hoechst High Intensity Objects (%) [2]: 9% | Population Mitochondria Different-Phenotype (%) [2]: 58% | Population Mitotic Cells (%) [2]: 29% | Population Normal (%) [2]: 90% | Population Pyknosed Nuclei (%) [2]: 9% | Population Tubulin-Different-Phenotype (%) [2]: 28% | Total Cell Count [2]: 362 | Population Apoptotic (%) [3]: 49% | Population Fragmented Nuclei (%) [3]: 8% | Population Healthy Nuclei (%) [3]: 71% | Population Hoechst High Intensity Objects (%) [3]: 11% | Population Membrane Permeable-Phenotype (%) [3]: 0% | Population Mitochondria Different-Phenotype (%) [3]: 71% | Population Mitotic Cells (%) [3]: 50% | Population Normal (%) [3]: 88% | Population Pyknosed Nuclei (%) [3]: 19% | Population Tubulin-Different-Phenotype (%) [3]: 65% | Total Cell Count [3]: 354 | Population Apoptotic (%) [4]: 68% | Population Fragmented Nuclei (%) [4]: 6% | Population Healthy Nuclei (%) [4]: 73% | Population Hoechst High Intensity Objects (%) [4]: 19% | Population Membrane Permeable-Phenotype (%) [4]: 1% | Population Mitochondria Different-Phenotype (%) [4]: 83% | Population Mitotic Cells (%) [4]: 31% | Population Normal (%) [4]: 80% | Population Pyknosed Nuclei (%) [4]: 20% | Population Tubulin-Different-Phenotype (%) [4]: 59% | Total Cell Count [4]: 327 | Population Apoptotic (%) [5]: 22% | Population Fragmented Nuclei (%) [5]: 10% | Population Healthy Nuclei (%) [5]: 78% | Population Hoechst High Intensity Objects (%) [5]: 2% | Population Membrane Permeable-Phenotype (%) [5]: 0% | Population Mitochondria Different-Phenotype (%) [5]: 34% | Population Mitotic Cells (%) [5]: 77% | Population Normal (%) [5]: 97% | Population Pyknosed Nuclei (%) [5]: 11% | Population Tubulin-Different-Phenotype (%) [5]: 22% | Total Cell Count [5]: 566 | Population Apoptotic (%) [6]: 43% | Population Fragmented Nuclei (%) [6]: 11% | Population Hoechst High Intensity Objects (%) [6]: 13% | Population Mitochondria Different-Phenotype (%) [6]: 41% | Population Mitotic Cells (%) [6]: 56% | Population Normal (%) [6]: 86% | Population Pyknosed Nuclei (%) [6]: 9% | Population Tubulin-Different-Phenotype (%) [6]: 17% | Total Cell Count [6]: 481 | Population Apoptotic (%) [7]: 29% | Population Fragmented Nuclei (%) [7]: 10% | Population Healthy Nuclei (%) [7]: 74% | Population Hoechst High Intensity Objects (%) [7]: 8% | Population Membrane Permeable-Phenotype (%) [7]: 0% | Population Mitochondria Different-Phenotype (%) [7]: 55% | Population Mitotic Cells (%) [7]: 70% | Population Normal (%) [7]: 91% | Population Pyknosed Nuclei (%) [7]: 15% | Population Tubulin-Different-Phenotype (%) [7]: 49% | Total Cell Count [7]: 472 | Population Apoptotic (%) [8]: 59% | Population Fragmented Nuclei (%) [8]: 8% | Population Healthy Nuclei (%) [8]: 71% | Population Hoechst High Intensity Objects (%) [8]: 22% | Population Mitochondria Different-Phenotype (%) [8]: 72% | Population Mitotic Cells (%) [8]: 40% | Population Normal (%) [8]: 77% | Population Pyknosed Nuclei (%) [8]: 19% | Population Tubulin-Different-Phenotype (%) [8]: 43% | Total Cell Count [8]: 383 | Population Apoptotic (%) [9]: 23% | Population Fragmented Nuclei (%) [9]: 14% | Population Healthy Nuclei (%) [9]: 79% | Population Hoechst High Intensity Objects (%) [9]: 1% | Population Membrane Permeable-Phenotype (%) [9]: 1% | Population Mitochondria Different-Phenotype (%) [9]: 19% | Population Mitotic Cells (%) [9]: 76% | Population Normal (%) [9]: 98% | Population Pyknosed Nuclei (%) [9]: 5% | Population Tubulin-Different-Phenotype (%) [9]: 14% | Total Cell Count [9]: 932 | Population Apoptotic (%) [10]: 46% | Population Hoechst High Intensity Objects (%) [10]: 3% | Population Membrane Permeable-Phenotype (%) [10]: 0% | Population Mitotic Cells (%) [10]: 53% | Population Normal (%) [10]: 96% | Population Pyknosed Nuclei (%) [10]: 6% | Population Tubulin-Different-Phenotype (%) [10]: 12% | Total Cell Count [10]: 676 | Population Apoptotic (%) [11]: 38% | Population Fragmented Nuclei (%) [11]: 14% | Population Healthy Nuclei (%) [11]: 76% | Population Hoechst High Intensity Objects (%) [11]: 6% | Population Membrane Permeable-Phenotype (%) [11]: 0% | Population Mitochondria Different-Phenotype (%) [11]: 45% | Population Mitotic Cells (%) [11]: 61% | Population Normal (%) [11]: 93% | Population Pyknosed Nuclei (%) [11]: 9% | Population Tubulin-Different-Phenotype (%) [11]: 35% | Total Cell Count [11]: 627 | Population Apoptotic (%) [12]: 60% | Population Fragmented Nuclei (%) [12]: 15% | Population Healthy Nuclei (%) [12]: 72% | Population Hoechst High Intensity Objects (%) [12]: 16% | Population Mitochondria Different-Phenotype (%) [12]: 53% | Population Mitotic Cells (%) [12]: 40% | Population Normal (%) [12]: 83% | Population Pyknosed Nuclei (%) [12]: 12% | Total Cell Count [12]: 539

Source: ChEMBL document CHEMBL5058577, “EUbOPEN Chemogenomics Library 2 (Multiplex)” (2022)
